What was measured:
Format in all cases: functional
[1] = Growth inhibition of human SF295 cells assessed as cell growth at 10 uM incubated for 48 hrs by sulforhodamine B assay relative to control; details: SF-295, 48 h, read-out: Activity
Summary of the method: (§1)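 Run in the standard NCI 60-cell-line screen. Cells were exposed to drug for two days, and the read-out was sulforhodamine B staining. Compound was tested at a single final concentration of 10 µM in every line, and results are reported as growth percent.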

M14 = assay: Growth inhibition of human M14 cells assessed as cell growth at 10 uM incubated for 48 hrs by sulforhodamine B assay relative to control; details: M14, 48 h, read-out: Activity; summary of the method: as §1
[2] = Growth inhibition of human UACC257 cells incubated for 48 hrs by sulforhodamine B assay; details: UACC-257, 48 h; for CC50: read-out: pLC50 (the source's name) (converted); for TGI: read-out: pTGI (converted)
Summary of the method: (§2)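 Tested in the standard NCI 60-cell-line protocol with two-day drug exposure and a sulforhodamine B endpoint. Compounds were first screened at a single final concentration of 10 µM, reported as growth percent. They were then run as five 10-fold dilutions starting from a high concentration of 100 µM to give dose-response curves.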

SK-MEL-2 = assay: Growth inhibition of human SK-MEL-2 cells incubated for 48 hrs by sulforhodamine B assay; details: SK-MEL-2, 48 h; for TGI: read-out: pTGI (converted)
Summary of the method: (§3)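 NCI 60-cell-line panel, standard protocol. Cells exposed to compound for two days, growth read by sulforhodamine B staining. Tested at five 10-fold dilutions, top concentration 100 µM, to give dose-response curves.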

[3] = Growth inhibition of human SKOV3 cells incubated for 48 hrs by sulforhodamine B assay; details: SK-OV-3, 48 h; for TGI: read-out: pTGI (converted); summary of the method: as §2
NCI-H226 = assay: Growth inhibition of human NCI-H226 cells assessed as cell growth at 10 uM incubated for 48 hrs by sulforhodamine B assay relative to control; details: NCI-H226, 48 h, read-out: Activity; summary of the method: as §1
[4] = Growth inhibition of human OVCAR5 cells assessed as cell growth at 10 uM incubated for 48 hrs by sulforhodamine B assay relative to control; details: OVCAR-5, 48 h, read-out: Activity; summary of the method: as §1
HT-29 = assay: Growth inhibition of human HT-29 cells incubated for 48 hrs by sulforhodamine B assay; details: HT-29, 48 h; for TGI: read-out: pTGI (converted); summary of the method: as §3
[5] = Growth inhibition of human LOXIMVI cells assessed as cell growth at 10 uM incubated for 48 hrs by sulforhodamine B assay relative to control; details: LOX IMVI, read-out: Activity
Summary of the method: (§4)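 Single-dose screen in the NCI 60-cell-line panel at one final concentration of 10 µM. Two-day drug exposure with a sulforhodamine B endpoint. Values are growth percent for each cell line.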

786-0 = assay: Growth inhibition of human 786-0 cells incubated for 48 hrs by sulforhodamine B assay; details: 786-0, 48 h; for TGI: read-out: pTGI (converted); summary of the method: as §3
[6] = Growth inhibition of human HCC2998 cells incubated for 48 hrs by sulforhodamine B assay; details: HCC 2998, 48 h; for TGI: read-out: pTGI (converted); summary of the method: as §3
SK-MEL-28 [7] = assay: Growth inhibition of human SK-MEL-28 cells incubated for 48 hrs by sulforhodamine B assay; details: SK-MEL-28, 48 h; for TGI: read-out: pTGI (converted); summary of the method: as §3
[8] = Growth inhibition of human PC3 cells incubated for 48 hrs by sulforhodamine B assay; details: PC-3, 48 h; for CC50: read-out: pLC50 (the source's name) (converted); for TGI: read-out: pTGI (converted); summary of the method: as §3
[9] = Growth inhibition of human UACC257 cells assessed as cell growth at 10 uM incubated for 48 hrs by sulforhodamine B assay relative to control; details: UACC-257, 48 h, read-out: Activity
Summary of the method: (§5)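 NCI 60-cell line standard protocol, one-dose screen: single final concentration 10 µM, 2-day drug exposure, sulforhodamine B (SRB) endpoint; read-out is growth percent relative to untreated control.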

[10] = Growth inhibition of human SF268 cells incubated for 48 hrs by sulforhodamine B assay; details: SF-268, 48 h; for TGI: read-out: pTGI (converted); summary of the method: as §3
[11] = Growth inhibition of human SW620 cells incubated for 48 hrs by sulforhodamine B assay; details: SW-620, 48 h; for TGI: read-out: pTGI (converted); summary of the method: as §2
[12] = Growth inhibition of human SNB75 cells incubated for 48 hrs by sulforhodamine B assay; details: SNB-75, 48 h; for TGI: read-out: pTGI (converted); summary of the method: as §2
[13] = Growth inhibition of human BT549 cells incubated for 48 hrs by sulforhodamine B assay; details: BT-549, 48 h; for CC50: read-out: pLC50 (the source's name) (converted); for TGI: read-out: pTGI (converted); summary of the method: as §3
SN12C = assay: Growth inhibition of human SN12C cells assessed as cell growth at 10 uM incubated for 48 hrs by sulforhodamine B assay relative to control; details: read-out: Activity; summary of the method: as §1
[14] = Growth inhibition of human UO31 cells incubated for 48 hrs by sulforhodamine B assay; details: UO-31, 48 h; for CC50: read-out: pLC50 (the source's name) (converted); for TGI: read-out: pTGI (converted); summary of the method: as §2
SK-MEL-28 [15] = assay: Growth inhibition of human SK-MEL-28 cells assessed as cell growth at 10 uM incubated for 48 hrs by sulforhodamine B assay relative to control; details: SK-MEL-28, 48 h, read-out: Activity; summary of the method: as §1
T47D = assay: Growth inhibition of human T47D cells assessed as cell growth at 10 uM incubated for 48 hrs by sulforhodamine B assay relative to control; details: read-out: Activity; summary of the method: as §5
[16] = Growth inhibition of human OVCAR8 cells incubated for 48 hrs by sulforhodamine B assay; details: OVCAR-8, 48 h; for TGI: read-out: pTGI (converted); summary of the method: as §3
[17] = Growth inhibition of human HCC2998 cells assessed as cell growth at 10 uM incubated for 48 hrs by sulforhodamine B assay relative to control; details: HCC 2998, 48 h, read-out: Activity; summary of the method: as §4
A498 = assay: Growth inhibition of human A498 cells assessed as cell growth at 10 uM incubated for 48 hrs by sulforhodamine B assay relative to control; details: A498, 48 h, read-out: Activity
MDA-MB-468 = assay: Growth inhibition of human MDA-MB-468 cells incubated for 48 hrs by sulforhodamine B assay; details: MDA-MB-468, 48 h; for CC50: read-out: pLC50 (the source's name) (converted); for TGI: read-out: pTGI (converted); summary of the method: as §3
NCI-H322M = assay: Growth inhibition of human NCI-H322M cells incubated for 48 hrs by sulforhodamine B assay; details: for TGI: read-out: pTGI (converted); summary of the method: as §3
CCRF-CEM = assay: Growth inhibition of human CCRF-CEM cells assessed as cell growth at 10 uM incubated for 48 hrs by sulforhodamine B assay relative to control; details: read-out: Activity; summary of the method: as §4

Compound: C/C(=C\C(=O)O[C@H]1[C@@H]2[C@H](C)CC[C@H]2[C@]2(C)O[C@@]1(C(C)C)C[C@H]2NC(=O)CO)c1ccccc1
- growth at 10 µM [1]: 97.8%
- growth at 10 µM (M14): 100%
- GI50 [2]: 34.7 µM
- CC50 [2]: > 100 µM
- TGI [2]: > 100 µM
- GI50 (SK-MEL-2): 31.6 µM
- LC50 (SK-MEL-2): > 100 µM
- TGI (SK-MEL-2): > 100 µM
- GI50 [3]: 30.2 µM
- LC50 [3]: > 100 µM
- TGI [3]: > 100 µM
- growth at 10 µM (NCI-H226): 90.7%
- growth at 10 µM [4]: 119%
- GI50 (HT-29): 40.7 µM
- LC50 (HT-29): > 100 µM
- TGI (HT-29): > 100 µM
- growth at 10 µM [5]: 100%
- GI50 (786-0): 33.9 µM
- LC50 (786-0): > 100 µM
- TGI (786-0): > 100 µM
- GI50 [6]: 34.7 µM
- LC50 [6]: > 100 µM
- TGI [6]: > 100 µM
- GI50 (SK-MEL-28 [7]): 45.7 µM
- LC50 (SK-MEL-28 [7]): > 100 µM
- TGI (SK-MEL-28 [7]): > 100 µM
- GI50 [8]: 18.6 µM
- CC50 [8]: > 100 µM
- TGI [8]: > 100 µM
- growth at 10 µM [9]: 92.4%
- GI50 [10]: 26.9 µM
- LC50 (lethal concentration, 50% net cell kill) [10]: > 100 µM
- TGI [10]: > 100 µM
- GI50 [11]: 45.7 µM
- LC50 (50% lethal concentration) [11]: > 100 µM
- TGI [11]: > 100 µM
- GI50 [12]: 12.3 µM
- LC50 [12]: > 100 µM
- TGI [12]: > 100 µM
- GI50 [13]: 22.4 µM
- CC50 [13]: > 100 µM
- TGI [13]: 69.2 µM
- growth at 10 µM (SN12C): 84.6%
- GI50 [14]: 3.02 µM
- CC50 [14]: > 100 µM
- TGI [14]: 12 µM
- growth at 10 µM (SK-MEL-28 [15]): 118%
- growth at 10 µM (T47D): 89.3%
- GI50 [16]: 7.59 µM
- LC50 (concentration killing 50% of cells) [16]: > 100 µM
- TGI [16]: > 100 µM
- growth at 10 µM [17]: 104%
- growth at 10 µM (A498): -24.6%
- GI50 (MDA-MB-468): 28.8 µM
- CC50 (MDA-MB-468): > 100 µM
- TGI (MDA-MB-468): > 100 µM
- GI50 (NCI-H322M): > 100 µM
- LC50 (NCI-H322M): > 100 µM
- TGI (NCI-H322M): > 100 µM
- growth at 10 µM (CCRF-CEM): 94.1%

Compound: CC(C)[C@@]12C[C@@H](NC(=O)CO)[C@@](C)(O1)[C@@H]1CC[C@@H](C)[C@H]1[C@@H]2OC(=O)/C=C/c1ccccc1
- growth at 10 µM [1]: 90.6%
- growth at 10 µM (M14): 103%
- GI50 [2]: 10.5 µM
- CC50 [2]: > 50.1 µM
- TGI [2]: 45.7 µM
- GI50 (SK-MEL-2): 14.8 µM
- LC50 (SK-MEL-2): > 50.1 µM
- TGI (SK-MEL-2): 37.2 µM
- GI50 [3]: > 50.1 µM
- LC50 [3]: > 50.1 µM
- TGI [3]: > 50.1 µM
- growth at 10 µM (NCI-H226): 90.8%
- growth at 10 µM [4]: 93%
- GI50 (HT-29): 16.6 µM
- LC50 (HT-29): > 50.1 µM
- TGI (HT-29): > 50.1 µM
- growth at 10 µM [5]: 102%
- GI50 (786-0): 3.63 µM
- LC50 (786-0): > 50.1 µM
- TGI (786-0): 24 µM
- GI50 [6]: 15.8 µM
- LC50 [6]: > 50.1 µM
- TGI [6]: > 50.1 µM
- GI50 (SK-MEL-28 [7]): 20.9 µM
- LC50 (SK-MEL-28 [7]): > 50.1 µM
- TGI (SK-MEL-28 [7]): > 50.1 µM
- GI50 [8]: 11.7 µM
- CC50 [8]: > 50.1 µM
- TGI [8]: > 50.1 µM
- growth at 10 µM [9]: 104%
- GI50 [10]: 14.8 µM
- LC50 (lethal concentration, 50% net cell kill) [10]: > 50.1 µM
- TGI [10]: > 50.1 µM
- GI50 [11]: 22.4 µM
- LC50 (50% lethal concentration) [11]: > 50.1 µM
- TGI [11]: > 50.1 µM
- GI50 [12]: 9.77 µM
- LC50 [12]: > 50.1 µM
- TGI [12]: 43.7 µM
- GI50 [13]: 6.92 µM
- CC50 [13]: > 50.1 µM
- TGI [13]: 25.1 µM
- growth at 10 µM (SN12C): 48.8%
- GI50 [14]: 6.17 µM
- CC50 [14]: > 50.1 µM
- TGI [14]: > 50.1 µM
- growth at 10 µM (SK-MEL-28 [15]): 112%
- growth at 10 µM (T47D): 76.3%
- GI50 [16]: 4.79 µM
- LC50 (concentration killing 50% of cells) [16]: > 50.1 µM
- TGI [16]: > 50.1 µM
- growth at 10 µM (A498): -15.2%
- GI50 (MDA-MB-468): 12.3 µM
- CC50 (MDA-MB-468): > 50.1 µM
- TGI (MDA-MB-468): > 50.1 µM
- GI50 (NCI-H322M): > 50.1 µM
- LC50 (NCI-H322M): > 50.1 µM
- TGI (NCI-H322M): > 50.1 µM
- growth at 10 µM (CCRF-CEM): 99.8%

Reference: ChEMBL document CHEMBL3804761, “Synthesis of a stable and orally bioavailable englerin analogue” (Bioorg Med Chem Lett, 2016)
